{"data": "Assay results gathered from unrelated publications", "read-out": "metabolic stability", "host": "human", "medium": "liver microsomes"}
{"SMILES": "CC[C@H](NC(=O)[C@H](CS(=O)(=O)CC1CC1)N[C@@H](c1ccc(F)cc1)C(F)(F)F)C(=O)C(=O)NC1CC1", "time": "1 h", "compound remaining [%]": 93}
{"SMILES": "O=C(Nc1ccc(S(=O)(=O)N2CCC(Cl)CC2)cc1)c1ccc([N+](=O)[O-])o1", "tested at": "1 µM", "time": "1 h", "pH": "pH 7.4", "compound remaining [%]": 0.49}
{"SMILES": "O=C(CCCO)N1N=C(c2c(-c3ccc(Cl)cc3)c3ccccc3[nH]c2=O)CC1c1ccc(Cl)cc1 (centres unmarked)", "tested at": "1 µM", "time": "20 min", "pH": "pH 7.4", "compound remaining [%]": 31}
{"SMILES": "CC(C)NCC(O)COc1cccc2ccccc12 (centres unmarked)", "tested at": "1 µM", "time": "30 min", "compound remaining [%]": 63}
{"SMILES": "Nc1nc(-c2ccc(NC(=O)Nc3cccc(-c4c[nH]c(N)n4)c3F)cc2F)c[nH]1", "tested at": "5 µM", "time": "1 h", "pH": "pH 7.4", "compound remaining [%]": "> 80"}
{"SMILES": "CS(=O)(=O)c1ccc(-c2cnc(N)c(-c3ccc(C(F)(F)F)nc3)c2)cc1", "tested at": "1 µM", "time": "30 min", "compound remaining [%]": 92}
{"SMILES": "Cc1cn(-c2ccc(-c3csc(Nc4c5c(nn4C)CCCC5)n3)cc2)cn1", "tested at": "1 µM", "time": "30 min", "compound remaining [%]": 55}
{"SMILES": "Nc1nc(-c2cccc(NC(=O)Nc3cccc(-c4c[nH]c(N)n4)c3)c2)c[nH]1", "tested at": "5 µM", "time": "1 h", "pH": "pH 7.4", "compound remaining [%]": "> 80"}
